The source of these data is ChEMBL document CHEMBL3784928, “Development and Characterization of Novel and Selective Inhibitors of Cytochrome P450 CYP26A1, the Human Liver Retinoic Acid Hydroxylase” (J Med Chem, 2016).

Usually IC50 stands for the concentration needed to halve the response being measured. Read a low IC50 as inhibition by little substance. One may read the inhibition as the share of the control response that was lost under treatment.

In data set [1] the target is T1, Cytochrome P450 26A1 (Homo sapiens, UniProt O43174).
T1 sequence (O43174 whole entry): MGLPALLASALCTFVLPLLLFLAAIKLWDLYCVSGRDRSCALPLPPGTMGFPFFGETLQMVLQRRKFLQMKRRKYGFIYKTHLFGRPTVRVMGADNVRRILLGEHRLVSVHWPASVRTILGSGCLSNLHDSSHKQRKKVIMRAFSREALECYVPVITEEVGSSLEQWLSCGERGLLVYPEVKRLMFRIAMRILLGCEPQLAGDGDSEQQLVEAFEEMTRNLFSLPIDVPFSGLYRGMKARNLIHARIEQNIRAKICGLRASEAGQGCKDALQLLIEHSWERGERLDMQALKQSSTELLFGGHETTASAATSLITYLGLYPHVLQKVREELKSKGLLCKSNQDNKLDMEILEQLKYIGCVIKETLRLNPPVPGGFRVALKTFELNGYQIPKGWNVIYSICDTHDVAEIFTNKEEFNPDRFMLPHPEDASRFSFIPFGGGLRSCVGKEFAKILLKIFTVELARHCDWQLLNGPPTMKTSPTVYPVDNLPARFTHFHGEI

The target of data set [2] is T2, Cytochrome P450 26B1 (Homo sapiens, UniProt Q9NR63).
T2 sequence (Q9NR63 whole entry): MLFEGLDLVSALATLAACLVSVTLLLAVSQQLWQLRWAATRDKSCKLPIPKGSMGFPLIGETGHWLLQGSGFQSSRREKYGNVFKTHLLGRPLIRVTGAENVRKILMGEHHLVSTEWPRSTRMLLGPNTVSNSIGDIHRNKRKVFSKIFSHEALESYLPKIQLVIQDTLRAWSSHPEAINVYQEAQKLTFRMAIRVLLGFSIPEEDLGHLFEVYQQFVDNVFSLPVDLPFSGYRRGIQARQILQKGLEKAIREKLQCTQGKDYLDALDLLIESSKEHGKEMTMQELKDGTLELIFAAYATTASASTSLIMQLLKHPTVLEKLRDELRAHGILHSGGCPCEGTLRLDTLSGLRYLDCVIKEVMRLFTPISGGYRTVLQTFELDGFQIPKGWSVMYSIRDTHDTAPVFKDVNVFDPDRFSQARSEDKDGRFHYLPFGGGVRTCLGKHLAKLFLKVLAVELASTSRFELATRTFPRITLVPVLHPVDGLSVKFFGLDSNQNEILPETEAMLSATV

Data set [3] has as its target T3, Retinoic acid receptor (Homo sapiens) (UniProt P13631+P10826+P10276). In words: Activation of RAR in human HepG2 cells assessed as upregulation of RARbeta mRNA expression at 1 uM after 24 hrs by RT-PCR method. The format is cell-based. In short, it runs like this: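 HepG2 cells in DMEM with 10% FBS, 37 °C, 5% CO2, plated 24 h before dosing. Treated 24 h in 2 mL medium at 1 μM in 0.1% DMSO, alongside a 0.1% DMSO vehicle; triplicates. RNA isolated with TRI reagent and cDNA made from 1 μg. TaqMan RT-PCR multiplexed with GAPDH as housekeeping gene; fold change by the C_T method.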

The nature of data set [4]: Activation of human RARbeta at 1 uM by luciferase reporter gene assay. (In general: In a reporter assay the amount or activity of a reporter protein is the signal.)
Data set [5] has as its target T1, Cytochrome P450 26A1. In words: Inhibition of CYP26A1-mediated atRA metabolism in human HepG2 cells assessed as atRA level in cell media at 1 uM after 24 hrs by LC/MS-MS analysis (reference value: 0.49 +/- 0.33 nM). The class given is cell-based. The settings on record: hepg2, 24 h.
The target in data set [6] is T4, Retinoic acid receptor alpha (Homo sapiens) (UniProt P10276).
T4 sequence (whole entry): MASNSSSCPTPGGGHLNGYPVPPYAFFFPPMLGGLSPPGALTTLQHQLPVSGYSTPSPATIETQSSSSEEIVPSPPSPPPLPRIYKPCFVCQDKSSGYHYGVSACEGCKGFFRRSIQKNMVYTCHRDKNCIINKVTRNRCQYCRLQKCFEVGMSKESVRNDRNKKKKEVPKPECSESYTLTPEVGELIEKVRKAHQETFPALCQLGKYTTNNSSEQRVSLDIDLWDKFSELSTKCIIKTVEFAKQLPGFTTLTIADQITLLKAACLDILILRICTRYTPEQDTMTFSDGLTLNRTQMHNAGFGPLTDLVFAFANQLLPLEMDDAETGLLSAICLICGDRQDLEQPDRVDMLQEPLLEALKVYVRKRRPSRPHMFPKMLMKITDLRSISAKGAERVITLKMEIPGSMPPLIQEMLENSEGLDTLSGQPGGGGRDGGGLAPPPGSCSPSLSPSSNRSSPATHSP
In words: Activation of human RARalpha at 1 uM by luciferase reporter gene assay.

For another data set, the target named is CYP3A4 (Homo sapiens, UniProt P08684). In words: Inhibition of CYP3A4 in human liver microsomes upto 100 uM using midazolam as substrate by LC-MS/MS analysis in presence of NADPH. The format is ADME. The settings on record: probe midazolam, read-out: Imax. In short, it runs like this: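 Human liver microsomes incubated with midazolam as the CYP3A4-selective substrate plus inhibitor in 100 mM potassium phosphate buffer. Reaction started with NADPH and quenched with ice-cold acetonitrile. Product formation measured by LC-MS/MS.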
Chain of CYP3A4 (P08684 whole entry): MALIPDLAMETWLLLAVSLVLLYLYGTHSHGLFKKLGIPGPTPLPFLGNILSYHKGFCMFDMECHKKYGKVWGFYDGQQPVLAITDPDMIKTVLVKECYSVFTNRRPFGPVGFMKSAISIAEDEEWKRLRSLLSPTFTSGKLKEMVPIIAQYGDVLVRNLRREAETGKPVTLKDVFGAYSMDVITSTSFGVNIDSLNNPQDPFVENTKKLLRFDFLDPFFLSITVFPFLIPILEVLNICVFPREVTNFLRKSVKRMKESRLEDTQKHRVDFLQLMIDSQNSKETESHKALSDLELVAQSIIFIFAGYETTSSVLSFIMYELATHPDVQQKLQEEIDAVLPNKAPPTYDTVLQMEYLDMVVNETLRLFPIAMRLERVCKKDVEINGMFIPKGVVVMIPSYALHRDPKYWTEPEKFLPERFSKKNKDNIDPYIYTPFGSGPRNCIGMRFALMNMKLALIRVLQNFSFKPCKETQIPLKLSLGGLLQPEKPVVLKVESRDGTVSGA
(Liver microsomes are vesicles of endoplasmic reticulum, rich in cytochrome P450 enzymes.)

The target in data set [7] is T3, Retinoic acid receptor (Homo sapiens). In words: Activation of RAR in human HepG2 cells assessed as upregulation of CYP26A1 mRNA expression at 1 uM after 24 hrs by RT-PCR method. The format is cell-based. In short, it runs like this:
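HepG2 cells kept in DMEM with 10% FBS at 37 °C under 5% CO2. Plated and left to adhere 24 h, then exposed 24 h to 1 μM compound in 0.1% DMSO, with 0.1% DMSO as vehicle control. Triplicate wells. TRI reagent mRNA extraction, cDNA from 1 μg mRNA. CYP26A1 measured by TaqMan RT-PCR multiplexed with GAPDH as housekeeping gene. Fold-difference calculated by the CT method.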

In data set [8] the target is T2, Cytochrome P450 26B1. Description: Inhibition of microsomal fraction of human CYP26B1 expressed in Sf9 cells using 9-cis-RA as substrate at 20 uM preincubated for 5 mins followed by NADPH addition measured after 5 mins by HPLC analysis in presence of rat P450 reductase. In short, it runs like this:
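Sf9 microsomes expressing CYP26B1, 5 pmol, preincubated 10 min at room temperature with 10 pmol E. coli-expressed rat P450 reductase. […] Preincubated 5 min at 37 °C, started with 1 mM NADPH (final), run 5 min. 9-cis-4-OH-RA measured by HPLC; activity expressed relative to solvent control.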

The species entered for the next data set is Homo sapiens. In words: Selectivity ratio of IC50 for microsomal fraction of human CYP26B1 to IC50 for microsomal fraction of human CYP26A1.
A further data set deals with Cytochrome P450 3A4 (Homo sapiens, UniProt P08684).
Chain of Cytochrome P450 3A4 (P08684 whole entry): as above
The target in the next data set is CYP2D6 (Homo sapiens, UniProt P10635). In words: in vitro. The conditions noted are these: human liver microsomes, probe dextromethorphan.
Chain of CYP2D6 (P10635 whole entry): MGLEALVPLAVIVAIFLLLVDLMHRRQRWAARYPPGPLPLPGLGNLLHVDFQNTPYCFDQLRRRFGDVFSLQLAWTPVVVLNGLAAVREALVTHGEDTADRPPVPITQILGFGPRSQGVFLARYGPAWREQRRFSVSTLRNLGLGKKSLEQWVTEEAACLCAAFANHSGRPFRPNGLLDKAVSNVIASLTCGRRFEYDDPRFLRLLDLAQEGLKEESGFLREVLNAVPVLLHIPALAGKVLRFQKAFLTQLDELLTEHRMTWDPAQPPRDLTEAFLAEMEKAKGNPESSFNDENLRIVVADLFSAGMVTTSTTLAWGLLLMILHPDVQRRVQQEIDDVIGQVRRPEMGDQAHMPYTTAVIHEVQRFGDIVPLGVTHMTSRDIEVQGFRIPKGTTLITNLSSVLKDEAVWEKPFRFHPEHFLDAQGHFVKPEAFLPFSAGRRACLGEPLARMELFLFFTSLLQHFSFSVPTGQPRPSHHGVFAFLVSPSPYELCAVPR

Activity calls are given as the source filed them. No cut-off for these calls is given here. Where only a bound is given, the exact number is not on record here.

T3 sequence (P10826 whole entry, looked up, one chain of several): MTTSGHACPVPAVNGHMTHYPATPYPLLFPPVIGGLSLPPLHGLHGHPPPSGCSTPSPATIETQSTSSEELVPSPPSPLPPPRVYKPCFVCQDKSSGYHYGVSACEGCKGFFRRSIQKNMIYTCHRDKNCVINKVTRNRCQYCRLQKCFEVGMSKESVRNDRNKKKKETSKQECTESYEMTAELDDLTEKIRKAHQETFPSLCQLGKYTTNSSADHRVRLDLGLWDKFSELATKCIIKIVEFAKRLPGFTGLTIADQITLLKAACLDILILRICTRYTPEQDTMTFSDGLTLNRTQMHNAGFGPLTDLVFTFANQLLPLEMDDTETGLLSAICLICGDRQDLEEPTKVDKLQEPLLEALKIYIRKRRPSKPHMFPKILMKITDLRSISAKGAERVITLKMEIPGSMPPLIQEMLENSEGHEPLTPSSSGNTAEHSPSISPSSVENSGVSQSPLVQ
T3 sequence (P13631 whole entry, looked up, one chain of several): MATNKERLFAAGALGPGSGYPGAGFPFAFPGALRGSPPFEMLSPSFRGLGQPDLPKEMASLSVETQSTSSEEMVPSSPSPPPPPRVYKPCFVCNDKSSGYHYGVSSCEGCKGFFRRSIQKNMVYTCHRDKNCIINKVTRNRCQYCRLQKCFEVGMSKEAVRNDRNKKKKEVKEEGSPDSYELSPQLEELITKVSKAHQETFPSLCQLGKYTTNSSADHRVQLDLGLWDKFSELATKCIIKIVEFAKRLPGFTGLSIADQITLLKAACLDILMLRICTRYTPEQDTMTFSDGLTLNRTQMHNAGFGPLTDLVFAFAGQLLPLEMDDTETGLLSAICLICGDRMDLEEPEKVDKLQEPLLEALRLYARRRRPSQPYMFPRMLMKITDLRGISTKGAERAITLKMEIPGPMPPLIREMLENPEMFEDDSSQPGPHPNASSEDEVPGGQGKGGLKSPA

Take `C=C(c1ccc(C(=O)O)cc1)c1cc2c(cc1C)C(C)(C)CCC2(C)C` [BEXAROTENE]: the results for the IC50 at Cytochrome P450 26A1 [1] and against Cytochrome P450 26B1 [2] were 13.5 µM and 5.9 µM, respectively.
For `CC1(C)CCC(C)(C)c2cc(C3(c4ccc(CCC(=O)O)cc4)OCCO3)ccc21`, the result in data set [3], in [4], in data set [6] and in [7] was inactive. Besides, the Activity at Cytochrome P450 26A1 [5] is 0.27 nM. On CYP3A4, the Emax was 40%.
In the case of `CC1(C)CCC(C)(C)c2cc(/C(COc3ccc(C(=O)O)cc3)=N/O)ccc21`, the IC50 against Cytochrome P450 26A1 [1] was 3.5 µM; against Cytochrome P450 26B1 [2], 1.4 µM.
In turn, `CC1(C)CCC(C)(C)c2cc(C3(c4ccc(/C=C/C(=O)O)cc4)SCCS3)ccc21` had an IC50 on Cytochrome P450 26A1 [1] above 10 µM.
For `CC1(C)CCC(C)(C)c2cc(C3(c4ccc(C(=O)O)cc4)OCCO3)ccc21`, the inhibition at 20 µM on Cytochrome P450 26B1 [8] is 59%.
For `CC1(C)CCC(C)(C)c2cc(Sc3ccc(CC(=O)O)cc3)ccc21`, the IC50 on Cytochrome P450 26A1 [1] is 10.6 µM; against Cytochrome P450 26B1 [2] it was above 5 µM.
As to `CC1(C)CCC(C)(C)c2cc(C(=O)c3ccc(CCC(=O)O)cc3)ccc21`, the IC50 against Cytochrome P450 26A1 [1] and on Cytochrome P450 26B1 [2] was above 5 µM in each case.
With `CC1(C)CCC(C)(C)c2cc(C(=O)COc3ccc(C(=O)O)cc3)ccc21`, the results for the half-inhibitory concentration (IC50) on Cytochrome P450 26A1 [1] and against Cytochrome P450 26B1 [2] were 4 µM and 0.93 µM, respectively.
As for `CC1(C)CCC(C)(C)c2cc(C(=O)c3ccc(C(=O)O)cc3)ccc21`, the 50% inhibitory concentration (IC50) at Cytochrome P450 26A1 [1] and on Cytochrome P450 26B1 [2] was above 25 µM each time.
With `CC1(C)CCC(C)(C)c2cc(C(O)COc3ccc(C(=O)O)cc3)ccc21` (stereo unspecified), the concentration for half-maximal inhibition (IC50) against Cytochrome P450 26A1 [1] worked out at 2.8 µM; against Cytochrome P450 26B1 [2], 1.4 µM.
`CC1(C)CCC(C)(C)c2cc(Sc3cccc(CC(=O)O)c3)ccc21`: the IC50 at Cytochrome P450 26A1 [1] and against Cytochrome P450 26B1 [2] was above 5 µM each time.
On to `CC1(C)CCC(C)(C)c2cc(S(=O)(=O)c3cccc(CC(=O)O)c3)ccc21`, for which the concentration for half-maximal inhibition (IC50) against Cytochrome P450 26A1 [1] and against Cytochrome P450 26B1 [2] was above 5 µM throughout.
As to `CC1(C)CCC(C)(C)c2cc(C(=O)c3ccc(/C=C/C(=O)O)cc3)ccc21`, the IC50 against Cytochrome P450 26A1 [1] was 4.7 µM; against Cytochrome P450 26B1 [2], above 5 µM.
In the case of `CC1(C)CCC(C)(C)c2cc(C3(c4ccc(CCC(=O)O)cc4)SCCS3)ccc21`, the outcome in data set [3], in [6] and in data set [7] was inactive.
On to `CC1(C)CCC(C)(C)c2cc(S(=O)(=O)c3ccc(CCC(=O)O)cc3)ccc21`, for which the IC50 at Cytochrome P450 26A1 [1] was above 5 µM; against Cytochrome P450 26B1 [2] it was 6.2 µM.
For the molecule `CC1(C)CCC(C)(C)c2cc(C3(c4ccc5cc(C(=O)O)ccc5c4)OCCO3)ccc21`, the Ratio IC50 in the data set listed under Homo sapiens is 10.
As to `CC1(C)CCC(C)(C)c2cc(Cc3ccc(CCC(=O)O)cc3)ccc21`, the figures for the IC50 on Cytochrome P450 26A1 [1] and on Cytochrome P450 26B1 [2] were 1.66 µM and 1.7 µM, respectively.
Regarding `CC1(C)CCC(C)(C)c2cc(S(=O)(=O)c3ccc(CC(=O)O)cc3)ccc21`, the IC50 against Cytochrome P450 26A1 [1] and against Cytochrome P450 26B1 [2] was above 5 µM in each case.
`CC1(C)CCC(C)(C)c2cc(C3(c4ccc(C(=O)O)cc4)SCCS3)ccc21` yielded a half-inhibitory concentration (IC50) against Cytochrome P450 26A1 [1] of 1.3 µM.
The molecule `CC1(C)CCC(C)(C)c2cc(C3(c4ccc5cc(C(=O)O)ccc5c4)SCCS3)ccc21` showed an IC50 against Cytochrome P450 26A1 [1] of 0.06 µM.
Consider `CC1(C)CCC(C)(C)c2cc(C3(c4ccc(/C=C/C(=O)O)cc4)OCCO3)ccc21`, for which the outcome in data set [3], in data set [6] and in data set [7] was inactive. At Cytochrome P450 3A4, inhibition was half-maximal at 30 µM (IC50). Moreover, the Activity on Cytochrome P450 26A1 [5] came to 1.09 nM. For the same molecule, testing at 10 µM against CYP2D6 gave an inhibition of 49%.
